Source: ChEMBL document CHEMBL1649376 (Eur J Med Chem, 2011)

Tested on: not listed separately
Test: Chemical stability of the compound in phosphate buffer at pH 7.4 assessed as half life at 100 uM after 30 mins by RP-HPLC analysis
Assay type: physicochemical
Conditions: not given
Procedure, shortened: (§1)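 10 mM methanol stock diluted into 50 mM phosphate buffer pH 7.4 prewarmed to 37 °C, final 100 µM; maintained at 37.0 ± 0.5 °C, sampled every 30 min by RP-HPLC (C8, methanol/water 0.1% TFA) for parent loss and oxime formation; first-order kinetics for t1/2; triplicate.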

Row | half-life at 100 µM | Compound
1 | 1.48 h | O=C(Nc1ccc(F)cc1)c1cnon1
2 | 1.77 h | COc1ccc(NC(=O)c2cnon2)cc1
3 | 1.52 h | O=C(Nc1cc(C(F)(F)F)cc(C(F)(F)F)c1)c1cnon1
4 | 1.68 h | O=C(Nc1cccc(C(F)(F)F)c1)c1cnon1
5 | 2.06 h | O=C(Nc1ccccc1)c1cnon1
6 | 1.53 h | O=C(Nc1cc(F)cc(F)c1)c1cnon1
7 | 1.15 h | O=C(Nc1ccc([N+](=O)[O-])cc1)c1cnon1
8 | 1.89 h | Cc1ccc(NC(=O)c2cnon2)cc1
9 | 1.81 h | O=C(Nc1cccc(F)c1)c1cnon1
10 | 1.7 h | O=C(Nc1ccccc1F)c1cnon1
11 | 1.28 h | O=C(Nc1ccc(-c2ccccc2)cc1)c1cnon1
12 | 1.38 h | O=C(Nc1ccc(C(F)(F)F)cc1)c1cnon1
13 | > 24 h | Cc1oncc1C(=O)Nc1ccc(C(F)(F)F)cc1 [LEFLUNOMIDE]

Tested on: not listed separately
Test: Chemical stability of the compound in phosphate buffer at pH 7.4 assessed as unchanged compound level at 100 uM after 24 hrs by RP-HPLC analysis
Assay type: physicochemical
Conditions: read-out: Stability
Procedure, shortened: as §1

Row | remaining at 24 h, 100 µM | Compound
14 | 80% | Cc1oncc1C(=O)Nc1ccc(C(F)(F)F)cc1 [LEFLUNOMIDE]

Tested on: not listed separately
Test: Chemical stability of the compound in acidic medium at pH 1 after 6 hrs by RP-HPLC analysis
Assay type: physicochemical
Conditions: buffer, pH 1, 6 h
Procedure, shortened: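 Compound added from 10 mM methanol stock into 0.1 M HCl (pH 1) at 37 °C, final 100 µM; held at 37.0 ± 0.5 °C and analysed by RP-HPLC every 30 min for unchanged compound and oxime product; triplicate incubations; C8 column, methanol/water with 0.1% TFA.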

Row | Stability | Compound
15 | Stable | O=C(Nc1ccc(C(F)(F)F)cc1)c1cnon1
16 | Stable | Cc1oncc1C(=O)Nc1ccc(C(F)(F)F)cc1 [LEFLUNOMIDE]

Tested on: not listed separately
Test: Chemical stability of the compound in basic medium assessed as half life at pH 10 after 6 hrs by RP-HPLC analysis
Assay type: physicochemical
Conditions: not given
Procedure, shortened: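 Run in 0.1 M phosphate buffer, pH 10, at 37.0 ± 0.5 °C, compound 100 µM final (from 10 mM methanol stock); RP-HPLC every 30 min quantifying parent and oxime; ring opening treated as first-order for half-life; triplicate incubations.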

Row | half-life | Compound
17 | < 0.0167 h | O=C(Nc1ccc(C(F)(F)F)cc1)c1cnon1
18 | 1.17 h | Cc1oncc1C(=O)Nc1ccc(C(F)(F)F)cc1 [LEFLUNOMIDE]

Tested on: not listed separately
Test: Dissociation constant, pKa of the compound by potentiometric titration
Assay type: physicochemical
Conditions: not given
Procedure, shortened: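 Potentiometric titration under N2 at 25.0 ± 0.1 °C; about 1 mM compound in at least five water–methanol mixtures (24-58 wt% MeOH), ionic strength 0.15 M KCl, acidified to pH 1.8 with 0.5 N HCl, titrated with 0.5 N KOH to pH 10.5; aqueous pKa by Yasuda-Shedlovsky extrapolation to zero cosolvent.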

Row | pKa | Compound
19 | 5.01 | N#C/C(=N\O)C(=O)Nc1ccc(F)cc1
20 | 5.03 | N#C/C(=N\O)C(=O)Nc1ccc(-c2ccccc2)cc1
21 | 4.92 | N#C/C(=N\O)C(=O)Nc1cccc(F)c1
22 | 4.73 | N#C/C(=N\O)C(=O)Nc1cc(C(F)(F)F)cc(C(F)(F)F)c1
23 | 5.07 | Cc1ccc(NC(=O)/C(C#N)=N/O)cc1
24 | 4.87 | N#C/C(=N\O)C(=O)Nc1ccc(C(F)(F)F)cc1
25 | 5.08 | COc1ccc(NC(=O)/C(C#N)=N/O)cc1
26 | 4.87 | N#C/C(=N\O)C(=O)Nc1ccccc1F
27 | 4.81 | N#C/C(=N\O)C(=O)Nc1cc(F)cc(F)c1
28 | 4.88 | N#C/C(=N\O)C(=O)Nc1cccc(C(F)(F)F)c1
29 | 4.61 | N#C/C(=N\O)C(=O)Nc1ccc([N+](=O)[O-])cc1
30 | 5.12 | N#C/C(=N\O)C(=O)Nc1ccccc1

Target: Dihydroorotate dehydrogenase (quinone), mitochondrial (Rattus norvegicus, UniProt Q63707)
Sequence (Q63707 whole entry): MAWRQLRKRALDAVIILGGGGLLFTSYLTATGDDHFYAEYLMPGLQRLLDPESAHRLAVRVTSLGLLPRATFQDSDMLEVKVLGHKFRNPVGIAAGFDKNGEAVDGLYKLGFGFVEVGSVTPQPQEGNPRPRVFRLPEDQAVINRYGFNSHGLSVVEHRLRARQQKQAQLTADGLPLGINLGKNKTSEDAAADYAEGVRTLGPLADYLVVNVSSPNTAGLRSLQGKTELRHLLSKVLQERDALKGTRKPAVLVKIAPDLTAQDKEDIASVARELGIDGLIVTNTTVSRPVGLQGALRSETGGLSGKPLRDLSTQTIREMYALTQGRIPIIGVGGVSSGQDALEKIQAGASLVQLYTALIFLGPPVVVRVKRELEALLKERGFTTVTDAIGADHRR
Test: Inhibition of DHODH in Wistar rat liver homogenates by DCIP reduction assay
Assay type: tissue-based
Conditions: not given

Row | Compound | IC50
31 | N#CC(C(=O)Nc1ccc(-c2ccccc2)cc1)=[N+]([O-])[O-] | 26 µM
32 | N#CC(C(=O)Nc1ccc([N+](=O)[O-])cc1)=[N+]([O-])[O-] | 74 µM

The next lines start with the values.

Row | IC50 | Compound
33 | 17 µM | N#CC(C(=O)Nc1ccc(C(F)(F)F)cc1)=[N+]([O-])[O-]
34 | 60 µM | N#C/C(=N\O)C(=O)Nc1ccc(C(F)(F)F)cc1
35 | 1.6 µM | Cc1oncc1C(=O)Nc1ccc(C(F)(F)F)cc1 [LEFLUNOMIDE]
